We go through 39 molecules from ChEMBL document CHEMBL4513216, “Probing the Open Global Health Chemical Diversity Library for Multistage-Active Starting Points for Next-Generation Antimalarials” (ACS Infect Dis, 2020).

A short description of this series: Toxicity liver stage against HepG2, at 10uM. In kind it is cell-based. Set-up: test concentration 10 uM, cell line HepG2-A16-CD81EGFP. As to conditions: human, HepG2-A16-CD81EGFP cells; read-out: INHIBITION
The method in brief: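 Uninfected HepG2-A16-CD81EGFP cells, 3 × 10^3 per well, 1536-well, plated on prespotted compound at 10 μM final, parasite-free screening media added to match infected plates; puromycin 10 μM positive, DMSO 0.5% negative; run in parallel with 48 h PbLuc assay at 37 °C, 5% CO2; viability by CellTiter-Glo luminescence, normalized to controls.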
Regarding `COCCNC(=O)NCc1cc(-c2ccncc2)n(C2CCCC2)n1`, the cytotoxicity at 10 µM is -8.71%.
The result for `CC(C)n1nc(CNc2ncccn2)c2c1CN(S(C)(=O)=O)CC2` reads -138%.
`Cc1noc(C2CCCCN2C(=O)NCc2ccco2)n1` (centres undefined): the cytotoxicity at 10 µM amounted to 0.986%.
Regarding `Cc1ccnc(OCC(=O)N2CCC(C(N)=O)CC2)n1`, the cytotoxicity at 10 µM is -17.7%.
With `CC1CCN(C(=O)c2cc(NC(=O)c3ccccc3)n(C)n2)CC1` the figure was 5.17%; with `Cn1nc(C(=O)N2CCCCCC2)cc1NC(=O)c1ccccc1`, -0.942%.
Consider `Cc1ncc2c(n1)CCCC2NC(=O)c1cnn(Cc2ccccc2)c1` (centres undefined), for which the cytotoxicity at 10 µM was -4.49%.
With `Cc1nc2cc(-c3nccn3C)nn2c(N2CCCC2)c1C` the figure was 4.53%; with `Cc1cnn(CC2CN(CC(=O)Nc3c(C)nn(C)c3C)CCO2)c1` (centres undefined), 1.08%; with `CCOC(C)c1nccn1Cc1cc(C)on1` (centres undefined), 8.41%.
The result for `CS(=O)(=O)Nc1cccc(CNC(=O)CCNC(=O)c2cccs2)c1` reads 0.466%.
For the molecule `Cc1cc(C(=O)N(CC2CCCO2)c2ccncc2)c(C)o1` (centres undefined), the cytotoxicity at 10 µM was -8.97%.
With `CCn1cnnc1C1CCN(C(=O)c2ccc3ccccc3n2)CC1` the figure was 6.13%; with `CC1(C)CN(CC(F)(F)F)CCN1CC(=O)NC1CCCC1`, 10.4%.
The result for `Cc1cc(C(=O)CN2CCN(c3ncccn3)CC2)c(C)n1C(C)C` reads 9.71%; that for `O=C(Cc1ccccc1O)NC1CCCN(c2ccccc2F)C1=O` (centres undefined), -13.7%; that for `O=C(NCCn1cnnc1C1CC1)c1c(O)cc(F)cc1F`, -1.88%.
With `Cc1nc2ccccn2c1CN(Cc1cccnc1)CC1CCCO1` (centres undefined) the figure was -7.1%.
Consider `CCS(=O)(=O)N1C[C@H]2CC[C@@]3(N=C(C)N(CC(C)C)C3=O)[C@H]2C1`, for which the cytotoxicity at 10 µM was -85%.
For `Cc1noc(-c2ccc(N(C)Cc3ccncn3)nc2)n1`, the cytotoxicity at 10 µM was 1.11%.
With `Cc1cc(-c2cccc3c2CCNC3)cnc1-n1cnnc1` the figure was -0.972%.
The result for `O=C(NC[C@H]1CCCN1)c1cc(COc2cccc(C(F)(F)F)c2)[nH]n1` reads -7.59%.
The result for `CCc1cnc(N2CCCOC(CN3CCCC3)C2)nc1` (centres undefined) reads -5.77%; that for `CCC(C)NC(=O)NCc1cc2n(n1)CCCN(C1CCCCC1)C2` (centres undefined), 3.11%.
As to `Cc1noc([C@@H]2CCCN2C(=O)C2CCN(C(=O)C3CCC3)CC2)n1`, the cytotoxicity at 10 µM is -14.4%.
Regarding `Cc1nnc2n1CCN(Cc1csc(-c3ncccn3)n1)C2`, the cytotoxicity at 10 µM is -38.1%.
The result for `O=C(c1ccc(-n2cnnn2)cc1)N1CCCC(n2ccnc2)C1` (centres undefined) reads -24.7%; that for `Cc1cnn(CC2CCCN2C(=O)c2cccc(S(C)(=O)=O)c2)c1` (centres undefined), -10.3%.
With `CCN(Cc1ccc2c(c1)OCO2)C(=O)NC(C)Cn1ccnc1` (centres undefined) the figure was -13.2%.
With `CC(C)(C)c1noc(CCC(=O)NCC2CCS(=O)(=O)C2)n1` (centres undefined) the figure was -18.1%.
`CN(C)c1ncccc1CNc1cc(N2CCCC2CO)ncn1` (centres undefined): the cytotoxicity at 10 µM is -8.48%.
Regarding `CN(Cc1nnc2n1CCC2)C(=O)c1ccc2c(c1)CCO2`, the cytotoxicity at 10 µM was -9.33%.
In the case of `CCCS(=O)(=O)NC(C)C(=O)NCc1ccc(N2CCN(C)CC2)nc1` (centres undefined), the cytotoxicity at 10 µM was -20.9%.
`COc1ccccc1CC(=O)N1CCCC1Cn1nc(C)cc1C` (centres undefined): the cytotoxicity at 10 µM was -9.37%.
Consider `Cc1cc(CN2C[C@H](N3CCOCC3)[C@@H]3OCCC[C@@H]32)oc1C`, for which the cytotoxicity at 10 µM is -139%.
With `CN1CCC2(C=C(C(=O)N3CCCC3)c3ccccc32)CC1`, the cytotoxicity at 10 µM was determined as 1.97%.
The result for `O=C(Cc1cccnc1)N1CCC2(CCN(CC3CCCCC3)C2)CC1` reads -1.28%.
With `CNC(=O)[C@H]1C[C@@H]2CCN(Cc3nccs3)C[C@H]2O1` the figure was -75.9%; with `COc1ccc(CN2C[C@@H]3OCCN(CCN(C)C)[C@@H]3C2)cc1`, -86.9%.
